Hits are enriched below; roughly 3.9% of the tested compounds scored in any of these assays.
Jurkat NFkB inh: inhibitors of the PMA/ionomycin-induced NF-kB reporter in Jurkat cells. PMA/ionomycin-induced NF-kB luciferase reporter, luminescence. inhibition, % at 4 µM. hit rate 0.53% among 330,000. AID 435003; in the data active = inhibition above about 50%
Gli-Sufu antag: antagonists of Gli-Sufu signaling. inhibition, % at 5 µM. Sufu-KO-LIGHT fibroblasts, Gli luciferase reporter luminescence. hit rate 0.74% among 340,000;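 active = inhibition above about 55%, limit read from the data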;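 note: 0% = DMSO-treated cells and 100% = wells with medium but no cells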
UPR XBP1 act: activators of adaptive arm of unfolded protein response (XBP1) | hit rate 0.33% among 330,000 | CHO-XBP1 luciferase reporter, IRE1-XBP1 UPR activation, luminescence; percent of tunicamycin response, DMSO as zero | AID 463104 | activation, % at 20 µM;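 active = versus positive control, 20 µM dose yields 30% or more activation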;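 note: 100% = tunicamycin at 10 µg/mL and 0% = DMSO only wells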
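Material: IRE1-XBP1 luciferase reporter CHO line / Quantity: one thousand reporter cells per well / Buffer or medium: F12 with 10% serum / Compound: 20 µM single concentration, DMSO 1% / Times: 6 h treatment, 37 °C / Detection: Steady-Glo luciferase glow luminescence, 10 min after reagent addition / Benchmarks: tunicamycin high, DMSO low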
CHOP UPR activ: apoptotic UPR (CHOP) activation; CHO-CHOP luciferase reporter, luminescence; percent of tunicamycin response over DMSO baseline; activation, % at 10 µM; hit rate 0.34% among 330,000; AID 449763;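 active = at 10 µM dose, activation of 40% or more, normalized to positive control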;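 note: 100% = tunicamycin at 10 µg/mL and 0% = DMSO alone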
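Test system: CHO CHOP reporter cells. Input: 500 CHO-CHOP cells per well. Medium: F12 with 10% FBS. Technique: luciferase luminescence. Measure: percent activation relative to tunicamycin control. Dosing: 10 µM compound, 0.5% DMSO. Timing: 16-18 h cell attachment, then 6 h compound exposure, 37 °C.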
697 NFkB inh: lowers PMA/ionomycin-induced NF-kB signal in 697 B cells. 697 B-cell NF-kB luciferase reporter, 16 h. inhibition, % at 4 µM. hit rate 0.33% among 330,000; in the data active = inhibition above about 35%
CHOP inhibitor: CHOP inhibition in unfolded protein response | inhibition, % at 10 µM | AID 2732 | hit rate 3.8% among 220,000 | CHO-K1 CHOP-promoter luciferase, tunicamycin-induced, 15-18 h;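 active = compounds that reduced the stress-induced luciferase reporter signal by more than about 70% of percent inhibition, limit read from the data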;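 note: 0% = tunicamycin plus vehicle and 100% = wells without tunicamycin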
Jurkat NFkB conf: lowers PMA/ionomycin-induced NF-kB signal in Jurkat cells. shares compounds with Jurkat NFkB inh. hit rate 27% among 2,700. inhibition, % at 4 µM. Jurkat NF-kB luciferase, 16 h;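 active = inhibition reaching about 45% at 4 µM in either replicate, limit read from the data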;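 note: plate controls were PMA/ionomycin stimulated DMSO wells for no effect and unstimulated DMSO wells for full effect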
The depositor's hits bear a star; . = no result shown.

SMILES | Jurkat NFkB inh | Gli-Sufu antag | UPR XBP1 act | CHOP UPR activ | 697 NFkB inh | CHOP inhibitor | Jurkat NFkB conf
COc1cc(-c2noc(C)c2C#Cc2ccsc2)cc(OC)c1OC | 63* | . | 15 | 1 | -34 | . | 57*
CCc1ccc(NC(=O)C(=S)NC2CCCCC2)cc1 | -182 | -29 | 2 | 3 | -133 | -27 | -76
NS(=O)(=O)c1cccc(NC(=O)CC(NC(=O)c2ccccc2Cl)c2ccccc2)c1 (configuration not stated) | -33 | -1 | -3 | -1 | -7 | . | .
O=[N+]([O-])c1ccc(CN2CCN(c3ccc([N+](=O)[O-])cc3)CC2)cc1 | 60* | 20 | 4 | 0 | -15 | . | 21
CC1CCN(C(=O)CN2C(=O)NC(C)(c3ccc4ccccc4c3)C2=O)CC1 (configuration not stated) | 59* | 0 | 3 | 0 | 11 | . | 35
CCOC(=O)c1cc2c(=O)n3ccccc3nc2n(C(C)C)c1=NC(=O)c1c(-c2c(F)cccc2Cl)noc1C | 3 | 23 | 4 | 4 | 20 | -5 | .
C=CCc1ccccc1OCC(=O)NNC(=S)NCc1ccccc1 | 5 | 5 | -1 | 2 | -24 | . | .
O=C(CSc1nnc(-c2cccnc2)o1)Nc1cccc(F)c1 | -74 | -6 | 0 | 4 | -32 | . | .
CN(C(=O)C(=O)c1cn(CC(=O)N2CCCC2)c2ccccc12)C1CCCCC1 | 7 | 0 | -7 | 3 | -24 | . | .
COc1ccccc1N1CCN(c2ccnc3cc(Cl)ccc23)CC1 | 68* | 14 | 8 | 0 | -41 | . | 25
CC1=CC(C)(C)N2C(=O)C3(C(C#N)=C(N)OC4=C3C(=O)CCC4)c3c(C)c(C)cc1c32 (configuration not stated) | -7 | 8 | 0 | 1 | 27 | 50 | .
Clc1ccc(OCc2nc(-c3ccncc3)no2)c(Br)c1 | -166 | -102 | 1 | 4 | -196 | 63 | -96
Cc1cc(C)c2ccc(N)nc2c1O | 52* | 0 | 4 | 1 | -2 | . | 14
COc1cccc(CNc2ncnc3ccc(-c4c(C)noc4C)cc23)c1 | 10 | 17 | 0 | 2 | 23 | . | .
CN(C)CCCNc1c2ccccc2nc2ccccc12 | 99* | -23 | -5 | -3 | 35 | . | -57
O=C(OCC(=O)N1CCOCC1)c1cc(=O)[nH]c2ccccc12 | 0 | 5 | -2 | 1 | 1 | . | .
COc1cc(/C=C/c2cccc[n+]2C)ccc1OCC(=O)Nc1cccc(Cl)c1 | 4 | -13 | 2 | 0 | -18 | . | .
CC(=O)Nc1ccc(N/C(N)=N/c2nc(C)cc(C)n2)cc1 | -6 | 13 | -3 | 0 | 0 | 6 | .
COc1cccc(-c2nc(-c3ccc(NC(=O)c4cccnc4)cc3)no2)c1 | -26 | -19 | 5 | 6 | -72 | 40 | .
COC(=O)C1=C(C)NC(C)=C(C(=O)OC)C1c1ccc2ccccc2n1 | -1 | -8 | -2 | 1 | -26 | -5 | .
O=C(OCCOc1ccccc1)c1cc(S(=O)(=O)N2CCOCC2)ccc1Cl | -2 | -4 | 0 | 1 | 10 | . | .
COc1cc(OC)cc(C(=O)Nc2cccc3cccnc23)c1 | -2 | 17 | -2 | 0 | -10 | . | .
CCC(=O)NCCn1c(C)cc2ccccc21 | 1 | 0 | -2 | 0 | 1 | -3 | .
Cc1ccc(COc2ccccc2-c2cc(C(=O)N/N=C/c3cccnc3)[nH]n2)cc1 | 53* | -4 | 2 | 1 | -12 | 22 | -2
N#Cc1c(N)c2ccccn2c1C(=O)c1ccc(Br)cc1 | 14 | 1 | 5 | 2 | -14 | . | .
Cn1cc(/C=N/n2cnc3scc(-c4ccc(Cl)cc4)c3c2=O)c2ccccc21 | 62* | 28 | 7 | 1 | 19 | . | 50*
Cc1cc(C(=O)COc2cccnc2[N+](=O)[O-])c(C)n1-c1ccccc1 | 65* | 17 | -5 | -10 | -7 | 75* | 18
CC1(C)C2CC[C@]3(C)C(CC=C4[C@@H]5C[C@@](C)(CO)[C@@H]6C[C@@]5(CC[C@]43C)C(=O)O6)[C@@]2(C)CC[C@@H]1O (some centres not stated) | -4 | -3 | 0 | -1 | -1 | . | .
CC(C)CN(C(=O)Cn1ccccc1=O)C1CCS(=O)(=O)C1 (configuration not stated) | 5 | 4 | -2 | 0 | 19 | . | .
Cc1ccc(Cn2c(=N)n(CC(O)COc3ccccc3)c3ccccc32)cc1 (configuration not stated) | 53* | 16 | 1 | 0 | -40 | 37 | 12
